In ChEMBL document CHEMBL4673214, “Synthesis and antibacterial bioactivities of cationic deacetyl linezolid amphiphiles” (Eur J Med Chem, 2018):

Tests used:
[1] = system: Staphylococcus aureus; test: Antibacterial activity against Staphylococcus aureus ATCC 29213 assessed as reduction in bacterial growth incubated for 16 to 20 hrs by CLSI-based broth microdilution method; assay type: functional; settings: time 16-20 hrs
Outline: (§1)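 Broth microdilution following CLSI, in cation-adjusted Mueller-Hinton broth. Inoculum from a 4-6 h culture (~10^8 CFU/mL), diluted to ~10^6 CFU/mL. Water stocks were serially diluted in MHB (256 to 0.5 µg/mL) and mixed 1:1 with the inoculum. Plates ran 16-20 h at 37 °C. MIC was read visually. Each concentration was tested in duplicate, and the experiment was repeated at least twice.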

[2] = system: Escherichia coli; test: Antibacterial activity against Escherichia coli ATCC 25922 assessed as reduction in bacterial growth incubated 16 to 20 hrs by CLSI-based broth microdilution method; assay type: functional; settings: time 16-20 hrs; outline: as §1
[3] = system: Salmonella enterica; test: Antibacterial activity against Salmonella enterica ATCC 8387 assessed as reduction in bacterial growth incubated for 16 to 20 hrs by CLSI-based broth microdilution method; assay type: functional; settings: time 16-20 hrs; outline: as §1
[4] = system: Enterococcus faecalis; test: Antibacterial activity against Enterococcus faecalis ATCC 29212 assessed as reduction in bacterial growth incubated 16 to 20 hrs by CLSI-based broth microdilution method; assay type: functional; settings: time 16-20 hrs; outline: as §1
[5] = Solubility of the compound in water at room temperature; assay type: physicochemical; settings: buffer

MIC [1] [µg/mL] | MIC [2] [µg/mL] | MIC [3] [µg/mL] | MIC [4] [µg/mL] | solubility [5] | Structure (SMILES)
8 | 32 | 32 | 16 | Soluble | CCCCCCCCC[N+](C)(C)CC(=O)NC[C@H]1CN(c2ccc(N3CCOCC3)c(F)c2)C(=O)O1.[Cl-]
128 | 128 | 128 | 64 | Soluble | CCCCCCCC[N+](C)(C)CC(=O)NC[C@H]1CN(c2ccc(N3CCOCC3)c(F)c2)C(=O)O1.[Cl-]
16 | 64 | 64 | 32 | Soluble | CCCCCCCCCN(C[C@H]1CN(c2ccc(N3CCOCC3)c(F)c2)C(=O)O1)C(=O)[C@@H](N)CCCN=C(N)N.Cl.Cl.Cl
128 | > 128 | > 128 | 128 | Soluble | CCCCCCCN(C[C@H]1CN(c2ccc(N3CCOCC3)c(F)c2)C(=O)O1)C(=O)[C@@H](N)CCCCN.Cl.Cl
> 128 | > 128 | > 128 | > 128 |  | NC[C@H]1CN(c2ccc(N3CCOCC3)c(F)c2)C(=O)O1
16 | 64 | 64 | 16 | Soluble | CCCCCCCCCN(C[C@H]1CN(c2ccc(N3CCOCC3)c(F)c2)C(=O)O1)C(=O)[C@@H](N)CCCCN.Cl.Cl
16 | > 128 | > 128 | 32 | Soluble | CCCCCCCCN(C[C@H]1CN(c2ccc(N3CCOCC3)c(F)c2)C(=O)O1)C(=O)[C@@H](N)CCCN=C(N)N.Cl.Cl.Cl
